Measured values as given in ChEMBL document CHEMBL4321807, “Cyanine-Gemcitabine Conjugates as Targeted Theranostic Agents for Glioblastoma Tumor Cells” (J Med Chem, 2019).
The source made the active and inactive calls. The calls are words filed in the database; no cut-off is given here.

What was measured:
[1] = tested on: U-87 MG; experiment: Cytotoxicity against human U87 cells assessed as reduction in cell viability at 0.001 to 10 uM incubated for 72 hrs by AlamarBlue assay; type: functional, cell-based; conditions: U-87MG ATCC
Summary of the method: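 U87 cells, grown in DMEM/F12 with 10% FBS, seeded at 5000/well and left overnight. Compounds added in protein-free hybridoma medium (PFHM II) to final 0.001–10 μM and incubated 72 h at 37 °C. Viability read by AlamarBlue, 2 h, fluorescence Ex/Em 560/590 nm. IC50 taken relative to the lowest concentration beyond which no further cell death occurs.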

[2] = Drug localization in mitochondria of human U87 cells at 20 uM incubated for 45 mins by Mitotracker staining-based confocal fluorescence microscopy; type: ADME; conditions: u-87mg atcc, 0.75 h
Summary of the method: (§1)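 U87 cells seeded at 10 000/well in imaging chambers and left overnight. Exposed to 20 μM compound in FluoroBrite DMEM for 45 min at 37 °C, then washed with HBSS. Stained 15 min with LysoTracker (1:10 000) or MitoTracker (1:15 000), plus NucBlue nuclear stain. Imaged live by confocal microscopy at 60×, dye excited at 633 nm. Colocalization scored by Pearson's correlation coefficient.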

[3] = Drug localization in lysosome of human U87 cells at 20 uM incubated for 45 mins by Lysotracker staining-based confocal fluorescence microscopy; type: ADME; conditions: u-87mg atcc, 0.75 h; summary of the method: as §1
[4] = tested on: U-87 MG; experiment: Cytotoxicity against human U87 cells assessed as reduction in cell viability incubated for 72 hrs by AlamarBlue assay; type: functional, cell-based, U-87MG ATCC
[5] = Toxicity in […] mouse xenografted with luciferase and RFP reporter expressing human U87 cells assessed as effect on body weight at 10 mg/kg, iv administered at day 4 and day 8 post inoculation and six injections weekly measured after 5 weeks; type: organism-based; conditions: in vivo, 840 h
[6] = tested on: U-87 MG; experiment: Antitumor activity against luciferase and RFP reporter expressing human U87 cells xenografted in Fox1nu mouse assessed as decrease in tumor size at 10 mg/kg, iv administered at day 4 and day 8 post inoculation and six injections weekly measured after 5 weeks by bioluminescence imaging analysis; type: functional, organism-based; conditions: U-87MG ATCC
[7] = tested on: U-87 MG; experiment: Antitumor activity against luciferase and RFP reporter expressing human U87 cells xenografted in Fox1nu mouse assessed as decrease in tumor burden at 10 mg/kg, iv administered at day 4 and day 8 post inoculation and six injections weekly measured after 5 weeks by bioluminescence imaging analysis; type: functional, organism-based; conditions: U-87MG ATCC

Row | Compound | Drug uptake [2] | Drug uptake [3] | IC50 [4] | further results
1 | CC1(C)C(/C=C/C2=C(SCCC(=O)Nc3ccn([C@H]4C[C@H](O)[C@@H](CO)O4)c(=O)n3)C(=C/C=C3/N(CCCCS(=O)(=O)O)c4ccccc4C3(C)C)/CCC2)=[N+](CCCCS(=O)(=O)O)c2ccccc21 | – | – | – | Activity [1]: Active
2 | CC1(C)C(/C=C/C2=C(SCCC(=O)Nc3ccn([C@@H]4O[C@H](CO)[C@@H](O)C4(F)F)c(=O)n3)C(=C/C=C3/N(CCCCS(=O)(=O)O)c4ccccc4C3(C)C)/CCC2)=[N+](CCCCS(=O)(=O)O)c2ccccc21.[Cl-] | Active | Active | 20.7 nM | –
3 | CCCN1/C(=C/C=C2\CCCC(/C=C/C3=[N+](CCC)c4ccccc4C3(C)C)=C2Cl)C(C)(C)c2ccccc21.[Cl-] | Active | Active | 7100 nM | –
4 | CC1(C)C(/C=C/C2=C(Cl)C(=C/C=C3/N(CCCCCC(=O)O)c4ccccc4C3(C)C)/CCC2)=[N+](CCCCS(=O)(=O)O)c2ccccc21.[Cl-] | Active | Active | – | –
5 | Nc1ccn([C@@H]2O[C@H](CO)[C@@H](O)C2(F)F)c(=O)n1 [GEMCITABINE] | – | – | 8.2 nM | Activity [5]: Non-Toxic; Activity [6]: inactive; Activity [7]: Active
6 | CC1(C)C(/C=C/C2=C(Cl)C(=C/C=C3/N(CCCCS(=O)(=O)O)c4ccccc4C3(C)C)/CCC2)=[N+](CCCCS(=O)(=O)O)c2ccccc21.[Cl-] | Active | Active | – | –
7 | CC1(C)C(/C=C/C2=C(SCCC(=O)Nc3ccn([C@@H]4O[C@H](CO)[C@@H](O)C4(F)F)c(=O)n3)C(=C/C=C3/N(CCCCCC(=O)O)c4ccccc4C3(C)C)/CCC2)=[N+](CCCCS(=O)(=O)O)c2ccccc21.[Cl-] | Not Active | – | – | –
